The record followed here is ChEMBL document CHEMBL1145310, “Isothiazolopyrimidines and isoxazolopyrimidines as novel multi-targeted inhibitors of receptor tyrosine kinases” (Bioorg Med Chem Lett, 2006).

Series [1] can be described thus: Oral bioavailability in mouse at 10 mg/kg, po. The note with it: in vivo.
The nature of series [2]: Half life in mouse at 3 mg/kg, iv. The format is ADME, organism-based. Details: dose 3 mg/kg, route intravenous. The note with it: in vivo. The gist of the method:
(§1)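 Mouse pharmacokinetics: single intravenous dose of 3 mg/kg and single oral dose of 10 mg/kg. Half-life, volume of distribution at steady state, clearance, oral bioavailability and oral AUC were determined.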

A short description of series [3]: AUC in mouse at 10 mg/kg, po. In kind it is ADME, organism-based. Further details: dose 10 mg/kg, route oral. The note with it: plasma. The gist of the method: as §1
The target of series [4] is Vascular endothelial growth factor receptor 2 (Homo sapiens, UniProt P35968). Briefly: Inhibition of KDR.
Series [5] deals with Mast/stem cell growth factor receptor Kit (Homo sapiens, UniProt P10721). Nature of the series: Inhibition of CKIT.
Series [6] has as its target Vascular endothelial growth factor receptor 3 (Homo sapiens, UniProt P35916). Nature of the series: Inhibition of FLT4.
The target in the next series is Angiopoietin-1 receptor (Homo sapiens, UniProt Q02763). Nature of the series: Inhibition of TIE2. The gist of the method:
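Kinase enzymatic assays run separately for each target. Each IC50 came from seven inhibitor concentrations, with every assay point determined in duplicate.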

The target of series [7] is Vascular endothelial growth factor receptor 1 (Homo sapiens, UniProt P17948). Nature of the series: Inhibition of FLT1.
Series [8] in a line: Clearance in mouse at 3 mg/kg, iv. The format is ADME, organism-based. Details: dose 3 mg/kg, route intravenous. The note with it: in vivo.
A short description of series [9]: Volume of distribution in mouse at 3 mg/kg, iv. The format is ADME, organism-based. Details: dose 3 mg/kg, route intravenous. The following applies: in vivo, read-out: Vdss.

Angiopoietin-1 receptor, sequence (Q02763 whole entry): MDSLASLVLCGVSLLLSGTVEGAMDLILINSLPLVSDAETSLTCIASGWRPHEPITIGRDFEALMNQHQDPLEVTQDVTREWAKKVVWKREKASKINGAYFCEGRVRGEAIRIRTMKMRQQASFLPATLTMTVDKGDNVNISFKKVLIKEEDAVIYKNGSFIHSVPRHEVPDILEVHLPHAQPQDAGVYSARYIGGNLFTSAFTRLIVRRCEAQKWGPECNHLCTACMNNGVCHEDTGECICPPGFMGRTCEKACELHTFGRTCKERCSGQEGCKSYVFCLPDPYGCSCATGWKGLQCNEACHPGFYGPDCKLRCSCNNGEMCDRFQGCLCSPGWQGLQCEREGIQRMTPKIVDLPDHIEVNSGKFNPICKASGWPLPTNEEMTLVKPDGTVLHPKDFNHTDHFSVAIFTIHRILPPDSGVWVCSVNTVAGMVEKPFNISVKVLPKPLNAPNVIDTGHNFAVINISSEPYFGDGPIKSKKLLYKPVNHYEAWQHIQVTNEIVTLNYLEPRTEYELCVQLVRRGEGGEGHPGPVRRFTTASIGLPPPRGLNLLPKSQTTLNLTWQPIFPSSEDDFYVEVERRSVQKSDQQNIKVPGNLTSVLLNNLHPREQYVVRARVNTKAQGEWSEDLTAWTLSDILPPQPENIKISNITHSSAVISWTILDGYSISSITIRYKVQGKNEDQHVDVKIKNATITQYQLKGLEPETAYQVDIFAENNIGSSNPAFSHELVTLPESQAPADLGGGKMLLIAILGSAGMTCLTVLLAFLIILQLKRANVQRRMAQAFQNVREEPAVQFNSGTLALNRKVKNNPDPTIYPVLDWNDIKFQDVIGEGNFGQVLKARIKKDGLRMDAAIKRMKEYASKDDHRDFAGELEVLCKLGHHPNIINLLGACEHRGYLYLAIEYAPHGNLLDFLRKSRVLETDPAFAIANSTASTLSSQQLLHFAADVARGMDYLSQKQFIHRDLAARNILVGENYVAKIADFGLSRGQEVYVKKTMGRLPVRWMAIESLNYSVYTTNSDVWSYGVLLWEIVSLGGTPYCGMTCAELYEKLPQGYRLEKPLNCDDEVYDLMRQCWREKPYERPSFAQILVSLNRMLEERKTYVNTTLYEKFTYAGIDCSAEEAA
Vascular endothelial growth factor receptor 2, sequence (P35968 whole entry): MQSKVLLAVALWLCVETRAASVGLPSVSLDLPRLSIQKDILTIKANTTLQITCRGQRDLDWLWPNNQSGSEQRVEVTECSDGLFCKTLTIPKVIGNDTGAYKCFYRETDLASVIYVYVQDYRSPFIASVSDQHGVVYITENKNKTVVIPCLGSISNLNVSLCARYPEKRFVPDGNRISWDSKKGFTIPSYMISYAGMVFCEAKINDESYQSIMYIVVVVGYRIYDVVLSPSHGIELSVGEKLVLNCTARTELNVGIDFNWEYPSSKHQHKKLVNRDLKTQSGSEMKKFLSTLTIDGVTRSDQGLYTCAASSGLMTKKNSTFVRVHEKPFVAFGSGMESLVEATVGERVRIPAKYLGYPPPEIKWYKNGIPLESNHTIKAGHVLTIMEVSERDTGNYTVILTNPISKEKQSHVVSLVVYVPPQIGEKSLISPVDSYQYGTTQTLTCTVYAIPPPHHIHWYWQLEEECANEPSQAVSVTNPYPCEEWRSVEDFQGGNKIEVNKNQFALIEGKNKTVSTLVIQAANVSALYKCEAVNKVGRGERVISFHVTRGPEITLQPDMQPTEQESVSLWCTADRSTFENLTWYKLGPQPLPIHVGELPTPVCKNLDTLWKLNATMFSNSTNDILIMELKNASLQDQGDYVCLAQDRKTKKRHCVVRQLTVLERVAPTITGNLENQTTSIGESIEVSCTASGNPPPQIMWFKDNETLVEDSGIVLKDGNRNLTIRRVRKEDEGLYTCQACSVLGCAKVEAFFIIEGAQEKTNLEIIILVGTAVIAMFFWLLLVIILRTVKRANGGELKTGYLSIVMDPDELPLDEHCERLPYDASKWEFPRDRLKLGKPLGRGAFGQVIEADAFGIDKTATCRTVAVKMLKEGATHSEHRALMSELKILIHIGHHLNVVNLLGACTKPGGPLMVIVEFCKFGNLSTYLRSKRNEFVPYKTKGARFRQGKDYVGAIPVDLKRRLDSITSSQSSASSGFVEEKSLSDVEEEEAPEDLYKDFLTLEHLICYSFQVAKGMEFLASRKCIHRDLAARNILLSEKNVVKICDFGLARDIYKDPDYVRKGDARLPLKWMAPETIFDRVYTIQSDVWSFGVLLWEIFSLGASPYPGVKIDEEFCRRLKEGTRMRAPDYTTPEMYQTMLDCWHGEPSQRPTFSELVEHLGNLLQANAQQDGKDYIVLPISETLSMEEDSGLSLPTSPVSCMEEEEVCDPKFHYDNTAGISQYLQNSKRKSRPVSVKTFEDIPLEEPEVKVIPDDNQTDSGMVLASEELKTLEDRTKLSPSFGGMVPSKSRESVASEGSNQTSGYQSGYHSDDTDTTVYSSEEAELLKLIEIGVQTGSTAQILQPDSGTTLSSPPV
Mast/stem cell growth factor receptor Kit, sequence (P10721 whole entry): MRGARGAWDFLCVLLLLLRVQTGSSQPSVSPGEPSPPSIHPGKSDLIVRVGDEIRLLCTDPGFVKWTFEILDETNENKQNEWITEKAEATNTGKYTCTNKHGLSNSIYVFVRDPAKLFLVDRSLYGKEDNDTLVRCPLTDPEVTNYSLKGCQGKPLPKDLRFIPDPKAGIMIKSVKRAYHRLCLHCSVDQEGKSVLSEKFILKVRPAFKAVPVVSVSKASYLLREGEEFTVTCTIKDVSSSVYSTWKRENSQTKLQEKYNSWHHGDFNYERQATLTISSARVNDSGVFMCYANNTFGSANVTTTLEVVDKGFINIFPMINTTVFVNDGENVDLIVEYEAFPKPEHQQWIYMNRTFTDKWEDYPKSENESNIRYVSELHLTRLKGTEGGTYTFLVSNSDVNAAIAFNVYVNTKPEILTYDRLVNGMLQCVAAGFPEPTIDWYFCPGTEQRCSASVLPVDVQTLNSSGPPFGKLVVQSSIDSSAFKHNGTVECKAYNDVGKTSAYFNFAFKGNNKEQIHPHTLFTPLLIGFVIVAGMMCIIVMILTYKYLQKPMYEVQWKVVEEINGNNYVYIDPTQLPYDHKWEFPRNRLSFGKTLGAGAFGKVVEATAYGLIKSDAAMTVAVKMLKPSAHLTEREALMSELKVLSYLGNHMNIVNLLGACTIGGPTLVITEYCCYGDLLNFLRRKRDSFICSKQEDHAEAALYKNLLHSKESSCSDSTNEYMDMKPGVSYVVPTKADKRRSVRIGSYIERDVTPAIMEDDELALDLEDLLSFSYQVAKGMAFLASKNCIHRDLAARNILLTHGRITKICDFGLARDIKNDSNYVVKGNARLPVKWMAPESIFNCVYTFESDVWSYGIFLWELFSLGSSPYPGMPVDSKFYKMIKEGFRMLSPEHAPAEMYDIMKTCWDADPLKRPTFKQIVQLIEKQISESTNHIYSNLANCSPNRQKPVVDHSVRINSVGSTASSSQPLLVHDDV
Vascular endothelial growth factor receptor 3, sequence (P35916 whole entry): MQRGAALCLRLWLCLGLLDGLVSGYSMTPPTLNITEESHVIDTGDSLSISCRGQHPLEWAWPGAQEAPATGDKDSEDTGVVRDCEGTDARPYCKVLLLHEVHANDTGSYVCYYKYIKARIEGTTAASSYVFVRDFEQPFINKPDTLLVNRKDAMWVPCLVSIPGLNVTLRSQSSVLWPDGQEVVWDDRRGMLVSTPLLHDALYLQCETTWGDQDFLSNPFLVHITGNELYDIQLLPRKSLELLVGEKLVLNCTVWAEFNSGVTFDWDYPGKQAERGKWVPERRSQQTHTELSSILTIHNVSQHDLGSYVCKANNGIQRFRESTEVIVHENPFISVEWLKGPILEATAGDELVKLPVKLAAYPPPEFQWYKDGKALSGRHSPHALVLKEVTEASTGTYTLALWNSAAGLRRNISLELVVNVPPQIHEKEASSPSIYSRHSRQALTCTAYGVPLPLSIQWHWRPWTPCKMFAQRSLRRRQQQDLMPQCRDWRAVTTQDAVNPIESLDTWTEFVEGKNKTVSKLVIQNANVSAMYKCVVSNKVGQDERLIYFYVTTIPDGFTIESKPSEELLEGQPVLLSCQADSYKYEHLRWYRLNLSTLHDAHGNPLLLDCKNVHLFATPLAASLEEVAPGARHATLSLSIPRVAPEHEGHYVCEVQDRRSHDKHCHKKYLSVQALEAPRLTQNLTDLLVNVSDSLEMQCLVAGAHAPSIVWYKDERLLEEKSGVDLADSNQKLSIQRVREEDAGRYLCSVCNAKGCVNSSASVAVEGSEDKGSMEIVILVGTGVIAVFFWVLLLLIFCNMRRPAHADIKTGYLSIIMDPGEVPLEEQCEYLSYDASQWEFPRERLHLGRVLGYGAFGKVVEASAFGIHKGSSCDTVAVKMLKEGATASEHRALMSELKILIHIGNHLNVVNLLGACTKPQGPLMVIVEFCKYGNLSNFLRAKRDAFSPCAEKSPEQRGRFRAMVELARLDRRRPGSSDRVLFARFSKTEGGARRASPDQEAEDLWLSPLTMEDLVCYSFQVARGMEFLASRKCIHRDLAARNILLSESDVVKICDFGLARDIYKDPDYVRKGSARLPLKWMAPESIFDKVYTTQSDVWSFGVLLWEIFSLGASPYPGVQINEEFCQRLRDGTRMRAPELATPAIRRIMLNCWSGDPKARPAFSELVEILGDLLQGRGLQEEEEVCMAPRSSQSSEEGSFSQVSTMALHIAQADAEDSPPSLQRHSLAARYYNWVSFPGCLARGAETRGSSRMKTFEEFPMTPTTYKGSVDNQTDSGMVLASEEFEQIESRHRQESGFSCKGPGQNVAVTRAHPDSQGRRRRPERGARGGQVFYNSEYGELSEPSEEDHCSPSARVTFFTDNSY

For `Cc1cccc(NC(=O)Nc2ccc(-c3csc4ncnc(N)c34)cc2)c1`, the bioavailability in [1] is 65%. In series [2], this molecule showed a half-life of 42 min. The same molecule showed an area under the curve (AUC) in [3] of 14 µM·h.

In [4], `Nc1ncnc2onc(-c3ccc(NC(=O)c4ccccc4)cc3)c12` returned an IC50 of more than 50000 nM.

Turning to `Nc1ncnc2snc(-c3ccc(NC(=O)Nc4cccc(C(F)(F)F)c4)cc3)c12`, the concentration for half-maximal inhibition (IC50) in series [5] is 18 nM; in series [6] it was less than 3 nM; on Angiopoietin-1 receptor, 28 nM; in series [7] it was 39 nM.

`Cc1cc(C)c2oc(Nc3ccc(-c4noc5ncnc(N)c45)cc3)nc2c1` gave a 50% inhibitory concentration (IC50) in series [4] of more than 50000 nM.

As to `Nc1ncnc2snc(-c3ccc(NC(=O)Nc4cc(C(F)(F)F)ccc4F)cc3)c12`, the IC50 came to 28 nM in series [5], 23 nM in [6], 22 nM against Angiopoietin-1 receptor and 75 nM in series [7].

Molecule `Cc1ccc(F)c(NC(=O)Nc2ccc(-c3nsc4ncnc(N)c34)cc2)c1` gave a clearance in series [8] of 75 mL/min/kg. In series [1], this molecule had a bioavailability of 48%. Further, the half-life in [2] was 12 min. On Angiopoietin-1 receptor, this molecule yielded a half-inhibitory concentration (IC50) of 19 nM. Further, the Vd in series [9] was 1.19 L/kg. In series [3], this molecule returned an area under the curve (AUC) of 2.7 µM·h.

In series [4], `Nc1ncnc2snc(-c3ccc([N+](=O)[O-])cc3)c12` had an IC50 of more than 50000 nM.

For `Cc1cccc(NC(=O)Nc2ccc(-c3nsc4ncnc(N)c34)cc2)c1`, the IC50 in series [5] came out at 11 nM; in series [6], 4 nM; against Angiopoietin-1 receptor it was 415 nM; in series [7] it was 79 nM. The same molecule had a clearance in series [8] of 26.7 mL/min/kg. Also, the bioavailability in series [1] came to 56%. Moreover, in series [2], the half-life was 36 min. Besides, in series [9], the Vd is 1.36 L/kg. Besides, the exposure (AUC) in series [3] was found to be 9.1 µM·h.
